Measured values reported in ChEMBL document CHEMBL1128448, “Synthesis and antifungal activity of new azole derivatives containing an N-acylmorpholine ring” (1995).
Values after ≈ are worked out from the molar mass of the structure shown.

What was measured:
Nannizzia gypsea = assay: In vitro evaluation of minimum inhibitory concentration against Microsporum gypseum 22; assay type: functional
Procedure, shortened: (§1)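 Stocks are 800 μg/mL in 50% ethanol. Each plate gets 10 μL of inoculum at 10^5 cfu/mL. Incubation at 25 °C, 48 h for yeasts and 120 h for dermatophytes and molds. Organisms are ATCC strains or clinical isolates.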

Mus sp. [1] = assay: In vivo evaluation of % survival rate after peroral administration on 7th day at dose 1 mg/kg; assay type: functional; conditions: for Survival: route oral, 1 mg/kg
Mus sp. [2] = assay: In vivo evaluation of % survival rate after peroral administration on 9th day at dose 2.5 mg/kg; assay type: functional; conditions: for survival at 2.5 mg/kg: Mus sp., po
Candida tropicalis = assay: In vitro evaluation of minimum inhibitory concentration against Candida tropicalis 2.11; assay type: functional; procedure, shortened: as §1
Mus sp. [3] = assay: In vivo evaluation of % survival rate after peroral administration on 5th day at dose 2.5 mg/kg; assay type: functional; conditions: for survival at 2.5 mg/kg: Mus sp., po
Mus sp. [4] = assay: In vivo evaluation of % survival rate after peroral administration on 3rd day at dose 1 mg/kg; assay type: functional; conditions: for Survival: route oral, 1 mg/kg
Microsporum canis = assay: In vitro evaluation of minimum inhibitory concentration against Microsporum canis 47; assay type: functional; procedure, shortened: as §1
Kluyveromyces marxianus = assay: In vitro evaluation of minimum inhibitory concentration against Candida pseudotropicalis 13; assay type: functional; procedure, shortened: as §1
Mus sp. [5] = assay: In vivo evaluation of % survival rate after peroral administration on 5th day at dose 1 mg/kg; assay type: functional; conditions: for Survival: route oral, 1 mg/kg
Pichia kudriavzevii = assay: In vitro evaluation of minimum inhibitory concentration against Candida krusei 70; assay type: functional; procedure, shortened: as §1
Mus sp. [6] = assay: In vivo evaluation of % survival rate after peroral administration on 9th day at dose 1 mg/kg; assay type: functional; conditions: for Survival: route oral, 1 mg/kg
Candida albicans [7] = assay: In vitro evaluation of minimum inhibitory concentration against Candida albicans 76; assay type: functional; procedure, shortened: as §1
Rhodotorula mucilaginosa = assay: In vitro evaluation of minimum inhibitory concentration against Rhodotorula rubra 16; assay type: functional; procedure, shortened: as §1
Trichophyton benhamiae = assay: In vitro evaluation of minimum inhibitory concentration against Trichophyton mentagrophytes 23; assay type: functional, Arthroderma benhamiae; procedure, shortened: as §1
Mus sp. [8] = assay: In vivo evaluation of % survival rate after peroral administration on 7th day at dose 2.5 mg/kg; assay type: functional; conditions: for survival at 2.5 mg/kg: Mus sp., po
Trichophyton rubrum = assay: In vitro evaluation of minimum inhibitory concentration against Trichophyton rubrum 90; assay type: functional; procedure, shortened: as §1
[9] = system: Meyerozyma guilliermondii; assay: In vitro evaluation of minimum inhibitory concentration against Candida guilliermondii 26; assay type: functional; procedure, shortened: as §1
Candida albicans [10] = assay: In vivo evaluation of minimum inhibitory concentration against Candida albicans 60; assay type: functional
Procedure, shortened: (§2)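 Broth macrodilution MIC following NCCLS M27-P, in RPMI-1640 buffered with 0.165 M MOPS. Fluconazole was dissolved in water and other drugs in DMSO. C. parapsilosis ATCC 22019 served as the reference strain in every run. MIC was the lowest concentration giving turbidity at or below the 80% inhibition standard.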

Mus sp. [11] = assay: In vivo evaluation of % survival rate after peroral administration on 3rd day at dose 2.5 mg/kg; assay type: functional; conditions: for survival at 2.5 mg/kg: Mus sp., po
Candida parapsilosis = assay: In vitro evaluation of minimum inhibitory concentration against Candida parapsilosis 61; assay type: functional; procedure, shortened: as §1
Nakaseomyces glabratus = assay: In vitro evaluation of minimum inhibitory concentration against Torulopsis glabrata 78; assay type: functional; conditions: Nakaseomyces glabratus; read-out: MIC; procedure, shortened: as §1
Candida albicans [12] = assay: In vivo evaluation of minimum inhibitory concentration against Candida albicans 406; assay type: functional; procedure, shortened: as §2
Aspergillus niger = assay: In vitro evaluation of minimum inhibitory concentration against Aspergillus niger 18; assay type: functional; conditions: Aspergillus niger; read-out: MIC; procedure, shortened: as §1
Aspergillus flavus = assay: In vitro evaluation of minimum inhibitory concentration against Aspergillus flavus 19; assay type: functional; conditions: Aspergillus flavus; read-out: MIC; procedure, shortened: as §1
Aspergillus fumigatus = assay: In vitro evaluation of minimum inhibitory concentration against Aspergillus fumigatus 33; assay type: functional; conditions: Aspergillus fumigatus; read-out: MIC; procedure, shortened: as §1
[13] = Nannizzia gypsea, read-out: MIC
[14] = Candida tropicalis, read-out: MIC
[15] = Candida albicans, read-out: MIC
[16] = Microsporum canis, read-out: MIC
[17] = Kluyveromyces marxianus, read-out: MIC
[18] = Pichia kudriavzevii, read-out: MIC
[19] = Rhodotorula mucilaginosa, read-out: MIC
[20] = Trichophyton benhamiae, read-out: MIC
[21] = Trichophyton rubrum, read-out: MIC
[22] = Meyerozyma guilliermondii, read-out: MIC
[23] = Lodderomyces parapsilosis, read-out: MIC

Compound | MIC (Nannizzia gypsea; [13]) [µg/mL] | MIC (Nakaseomyces glabratus) [µg/mL] | survival at 2.5 mg/kg (Mus sp. [2]) [%] | MIC (Candida tropicalis; [14]) [µg/mL] | survival at 2.5 mg/kg (Mus sp. [3]) [%] | MIC (Candida albicans [12]; [15]) [µg/mL] | MIC (Aspergillus niger) [µg/mL] | MIC (Microsporum canis; [16]) [µg/mL] | MIC (Kluyveromyces marxianus; [17]) [µg/mL] | MIC (Pichia kudriavzevii; [18]) [µg/mL] | MIC (Aspergillus flavus) [µg/mL] | MIC (Candida albicans [7]; [15]) [µg/mL] | MIC (Rhodotorula mucilaginosa; [19]) [µg/mL] | MIC (Trichophyton benhamiae; [20]) [µg/mL] | survival at 2.5 mg/kg (Mus sp. [8]) [%] | MIC (Trichophyton rubrum; [21]) [µg/mL] | MIC [9, 22] [µg/mL] | MIC (Aspergillus fumigatus) [µg/mL] | MIC (Candida albicans [10]; [15]) [µg/mL] | survival at 2.5 mg/kg (Mus sp. [11]) [%] | also measured
C[C@H]1N(C(=O)c2ccc(C(F)(F)F)cc2)CCO[C@@]1(Cn1cncn1)c1ccc(F)cc1F (racemic) | – | – | – | – | – | – | – | – | – | – | – | – | – | – | – | – | – | – | – | – | MIC (Nannizzia gypsea): 40 µg/mL (≈ 85.8 µM); Survival (Mus sp. [1]): 10%; Survival (Mus sp. [2]; route oral, 2.5 mg/kg): 90%; MIC (Candida tropicalis): 80 µg/mL (≈ 172 µM); Survival (Mus sp. [3]; route oral, 2.5 mg/kg): 100%; Survival (Mus sp. [4]): 80%; MIC (Microsporum canis): 40 µg/mL (≈ 85.8 µM); MIC (Kluyveromyces marxianus): 5 µg/mL (≈ 10.7 µM); Survival (Mus sp. [5]): 70%; MIC (Pichia kudriavzevii): 80 µg/mL (≈ 172 µM); Survival (Mus sp. [6]): 0%; MIC (Candida albicans [7]): 80 µg/mL (≈ 172 µM); MIC (Rhodotorula mucilaginosa): 40 µg/mL (≈ 85.8 µM); MIC (Trichophyton benhamiae): 80 µg/mL (≈ 172 µM); Survival (Mus sp. [8]; route oral, 2.5 mg/kg): 90%; MIC (Trichophyton rubrum): 20 µg/mL (≈ 42.9 µM); MIC [9]: 80 µg/mL (≈ 172 µM); MIC (Candida albicans [10]): 1.25 µg/mL (≈ 2.68 µM); Survival (Mus sp. [11]; route oral, 2.5 mg/kg): 100%; MIC (Candida parapsilosis): 40 µg/mL (≈ 85.8 µM)
C[C@H]1N(C(=O)c2ccc(C(F)(F)F)cc2)C[C@H](O)O[C@@]1(Cn1cncn1)c1ccc(Cl)cc1Cl (racemic) | 40 (≈ 77.6 µM) | 20 (≈ 38.8 µM) | 100 | 20 (≈ 38.8 µM) | 100 | 0.63 (≈ 1.22 µM) | > 80 | 40 (≈ 77.6 µM) | 0.15 (≈ 0.291 µM) | 10 (≈ 19.4 µM) | 20 (≈ 38.8 µM) | 5 (≈ 9.7 µM) | 2.5 (≈ 4.85 µM) | 40 (≈ 77.6 µM) | 100 | 40 (≈ 77.6 µM) | 5 (≈ 9.7 µM) | 20 (≈ 38.8 µM) | 1.25 (≈ 2.43 µM) | 100 | survival at 1 mg/kg (Mus sp. [1]; Mus sp., po): 90%; survival at 1 mg/kg (Mus sp. [4]; Mus sp., po): 100%; survival at 1 mg/kg (Mus sp. [5]; Mus sp., po): 100%; survival at 1 mg/kg (Mus sp. [6]; Mus sp., po): 70%; MIC (Candida parapsilosis; [23]): 2.5 µg/mL (≈ 4.85 µM)
C[C@H]1N(C(=O)c2ccccc2)CCO[C@@]1(Cn1cncn1)c1ccccc1 (racemic) | > 80 | > 80 | 0 | > 80 | 0 | > 80 | > 80 | > 80 | > 80 | > 80 | > 80 | > 80 | > 80 | > 80 | 0 | > 80 | > 80 | > 80 | > 80 | 40 | MIC (Candida parapsilosis; [23]): > 80 µg/mL
C[C@H]1N(C(=O)c2ccc(C(F)(F)F)cc2)C[C@H](O)O[C@@]1(Cn1cncn1)c1ccc(F)cc1F (racemic) | – | > 80 | 100 | > 80 | 100 | – | – | – | – | – | – | – | > 80 | – | 100 | – | – | – | – | 100 | Survival (Mus sp. [1]): 55%; Survival (Mus sp. [4]): 85%; MIC (Candida albicans [12]): 2.5 µg/mL (≈ 5.18 µM); MIC (Microsporum canis): 80 µg/mL (≈ 166 µM); MIC (Kluyveromyces marxianus): 10 µg/mL (≈ 20.7 µM); Survival (Mus sp. [5]): 85%; Survival (Mus sp. [6]): 25%; MIC (Candida albicans [7]): >80 µg/mL; MIC (Trichophyton rubrum): >80 µg/mL; MIC [9]: >80 µg/mL; MIC (Candida albicans [10]): 10 µg/mL (≈ 20.7 µM); MIC (Candida parapsilosis): 80 µg/mL (≈ 166 µM)
C[C@H]1N(C(=O)c2ccc(OCC(F)(F)C(F)F)cc2)CC(=O)O[C@@]1(Cn1cncn1)c1ccc(Cl)cc1Cl (racemic) | 80 (≈ 139 µM) | > 80 | 60 | 80 (≈ 139 µM) | 90 | 1.25 (≈ 2.17 µM) | > 80 | > 80 | 10 (≈ 17.4 µM) | > 80 | > 80 | 20 (≈ 34.8 µM) | 80 (≈ 139 µM) | > 80 | 80 | > 80 | 80 (≈ 139 µM) | > 80 | 2.5 (≈ 4.35 µM) | 90 | MIC (Candida parapsilosis; [23]): 20 µg/mL (≈ 34.8 µM)
